Experiments:
BT-20 [1] = experiment: Antitumor activity in human BT20 cells xenografted in NCR-nu/nu, Taconic mouse assessed as decrease in tumor volume at 200 mg/kg, ip administered every other day for 22 days relative to control; type: functional; details: route intraperitoneal
Outline: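 Female athymic NCR-nu/nu mice received 0.5–1.0 x10⁷ BT20 cells subcutaneously in the hind leg. Dosing began about 14 days later, with tumors near 70 mm³. Groups of N=9 got 200 mg/kg in PBS or PBS vehicle, Q2D x 20. Two tumor dimensions were measured by caliper three times weekly, and V = L×S²×π/6. Body weight and toxicity signs were tracked. Group means ±SEM.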

[2] = Cytotoxicity against human PS41 cells after 96 hrs by trypan blue exclusion assay; type: cell-based; details: PS41, 96 h
Outline: (§1)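 Cells grown in DMEM or RPMI with 10% FBS and penicillin-streptomycin, seeded at 1.0 × 10⁵ cells/mL/well in 6-well dishes. Compound added at a range of concentrations 24 h after seeding. Viable cells counted by trypan blue exclusion from duplicate wells after 96 h of exposure; dose-response end point.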

[3] = Cytotoxicity against human WM278 cells after 96 hrs by trypan blue exclusion assay; type: functional, cell-based; details: WM278, 96 h
Outline: (§2)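 Cells grown in DMEM or RPMI with 10% FBS and 1 unit/mL penicillin-streptomycin, seeded at 1.0 × 10⁵ cells/mL/well in 6-well dishes; compound added 24 h later at various concentrations. After 96 h of treatment, viable cells counted by trypan blue exclusion in duplicate wells; dose-response end point.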

OPM-2 = experiment: Cytotoxicity against human OPM2 cells after 96 hrs by trypan blue exclusion assay; type: functional, cell-based; details: OPM-2, 96 h; outline: as §1
[4] = Cytotoxicity against human MES-SA cells assessed as cell viability after 96 hrs by trypan blue exclusion; type: functional, cell-based; outline: as §1
[5] = Cytotoxicity against multidrug-resistant human MES-SA/Dx5 cells assessed as cell viability after 96 hrs by trypan blue exclusion; type: functional, cell-based; details: MES-SA/Dx5, 96 h; outline: as §2
[6] = Cytotoxicity against human COLO320 cells after 96 hrs by trypan blue exclusion assay; type: functional, cell-based; details: COLO 320, 96 h; outline: as §1
LP-1 = experiment: Cytotoxicity against human LP-1 cells after 96 hrs by trypan blue exclusion assay; type: functional, cell-based; details: LP-1, 96 h; outline: as §1
BT-20 [7] = experiment: Cytotoxicity against human BT20 cells after 96 hrs by trypan blue exclusion assay; type: functional, cell-based; details: BT-20, 96 h; outline: as §1
CEM/C2 = experiment: Resistance ratio of IC50 for human CEM cells to IC50 for multidrug-resistant human CEM/C2 cells; type: functional
Outline: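 Cells were grown in DMEM or RPMI with 10% FBS and plated at 1.0 × 10⁵ cells/mL/well in 6-well dishes. Compound was added 24 h later at various concentrations for 96 h. Viable cells were counted from duplicate wells by trypan blue exclusion, and the IC50 of each line gave the ratio.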

HEL = experiment: Cytotoxicity against human HEL cells after 96 hrs by trypan blue exclusion assay; type: functional, cell-based; outline: as §1
Bel-7402 = experiment: Cytotoxicity against human Bel7402 cells after 96 hrs by trypan blue exclusion assay; type: functional, cell-based; details: Bel-7402, 96 h; outline: as §1
PANC-1 = experiment: Cytotoxicity against human PANC1 cells after 96 hrs by trypan blue exclusion assay; type: functional, cell-based; details: PANC-1, 96 h; outline: as §1
[8] = Cytotoxicity against human WM983A cells after 96 hrs by trypan blue exclusion assay; type: functional, cell-based; outline: as §2
NCI-H1975 = experiment: Cytotoxicity against human NCI-H1975 cells after 96 hrs by trypan blue exclusion assay; type: functional, cell-based; details: NCI-H1975, 96 h; outline: as §1
[9] = Cytotoxicity against human WM3211 cells after 96 hrs by trypan blue exclusion assay; type: functional, cell-based; details: WM3211, 96 h; outline: as §2
HUVEC = experiment: Cytotoxicity against HUVEC after 96 hrs by trypan blue exclusion assay; type: cell-based; details: Homo sapiens; outline: as §1
[10] = Cytotoxicity against human RF48 cells after 96 hrs by trypan blue exclusion assay; type: functional, cell-based; details: RF48, 96 h; outline: as §2
[11] = Cytotoxicity against human HCC1428 cells after 96 hrs by trypan blue exclusion assay; type: functional, cell-based; details: HCC1428, 96 h; outline: as §1
MOLT-4 = experiment: Cytotoxicity against human MOLT4 cells after 96 hrs by trypan blue exclusion assay; type: functional, cell-based; details: MOLT-4, 96 h; outline: as §1
HFL1 [12] = experiment: Cell cycle arrest in human HFL1 cells assessed as accumulation of cells in G2/M phase at 0.1 to 1 uM after 24 hrs by propidium iodide staining-based flow cytometric analysis; type: ADME; details: hfl1, 24 h
Outline: (§3)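 DMEM with 10% FBS; 1.0 × 10⁶ cells/dish, treated 24 h after plating and harvested 24 h after treatment. Trypsinized cells were pooled with floating cells, PBS-washed and fixed in ice-cold 70% ethanol for ≥24 h. Cells were stained with propidium iodide plus RNase A for 30 min at 37 °C. DNA content was read by flow cytometry with cell-cycle modelling.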

[13] = Aqueous solubility of the compound; type: physicochemical; details: water
[14] = Cytotoxicity against human RF1 cells after 96 hrs by trypan blue exclusion assay; type: functional, cell-based; details: RF1, 96 h; outline: as §2
MDA-MB-157 = experiment: Cytotoxicity against human MDA-MB-157 cells after 96 hrs by trypan blue exclusion assay; type: functional, cell-based; details: MDA-MB-157, 96 h; outline: as §1
T47D = experiment: Cytotoxicity against human T47D cells after 96 hrs by trypan blue exclusion assay; type: functional, cell-based; outline: as §2
OVCAR-3 = experiment: Cytotoxicity against human OVCAR3 cells after 96 hrs by trypan blue exclusion assay; type: functional, cell-based; details: OVCAR-3, 96 h; outline: as §1
KB = experiment: Cytotoxicity against human KB cells after 96 hrs by trypan blue exclusion assay; type: functional, cell-based; outline: as §1
K562 = experiment: Cytotoxicity against human K562 cells after 96 hrs by trypan blue exclusion assay; type: functional, cell-based; details: k562; outline: as §1
[15] = Cytotoxicity against human GRANTA-519 cells after 96 hrs by trypan blue exclusion assay; type: functional, cell-based; details: Granta-519, 96 h; outline: as §1
COLO 205 = experiment: Cytotoxicity against human COLO205 cells after 96 hrs by trypan blue exclusion assay; type: functional, cell-based; details: COLO 205, 96 h; outline: as §1
SW480 = experiment: Cytotoxicity against human SW480 cells after 96 hrs by trypan blue exclusion assay; type: functional, cell-based; details: SW480, 96 h; outline: as §2
HL-60 = experiment: Cytotoxicity against human HL60 cells after 96 hrs by trypan blue exclusion assay; type: functional, cell-based; details: HL-60, 96 h; outline: as §1
[16] = Cytotoxicity against human KG1a cells after 96 hrs by trypan blue exclusion assay; type: functional, cell-based; details: KG-1a; outline: as §1
[17] = Cytotoxicity against human WM793 cells after 96 hrs by trypan blue exclusion assay; type: functional, cell-based; details: WM793, 96 h; outline: as §2
NCI-H417 = experiment: Cytotoxicity against human NCI-N417 cells after 96 hrs by trypan blue exclusion assay; type: functional, cell-based; details: NCI-H417, 96 h; outline: as §1
[18] = Cytotoxicity against human DND1A cells after 96 hrs by trypan blue exclusion assay; type: functional, cell-based; outline: as §1
NCI-H187 = experiment: Cytotoxicity against human NCI-H187 cells after 96 hrs by trypan blue exclusion assay; type: functional, cell-based; details: NCI-H187, 96 h; outline: as §1
2008 = experiment: Cytotoxicity against human 2008 cells assessed as cell viability after 96 hrs by trypan blue exclusion; type: functional, cell-based; details: Homo sapiens, 2008, 96 h; outline: as §1
HCC70 = experiment: Cytotoxicity against human HCC70 cells after 96 hrs by trypan blue exclusion assay; type: functional, cell-based; details: HCC70, 96 h; outline: as §1
U-266 = experiment: Cytotoxicity against human U266 cells after 96 hrs by trypan blue exclusion assay; type: functional, cell-based; details: U-266, 96 h; outline: as §2
HFL1 [19] = experiment: Cell cycle arrest in human HFL1 cells assessed as accumulation at G1 phase at 0.1 to 1 uM after 24 hrs by propidium iodide staining-based flow cytometric analysis; type: ADME; details: hfl1, 24 h; outline: as §3

SMILES: COc1cc(OC)c(/C=C/S(=O)(=O)Cc2ccc(OC)c(NCC(=O)[O-])c2)c(OC)c1.[Na+] [RIGOSERTIB SODIUM]
- fold change (FC) (BT-20 [1]): 2.5
- IC50 [2]: > 100 µM
- IC50 [3]: 0.15 µM
- IC50 (OPM-2): 0.015 µM
- IC50 [4]: 0.1 µM
- IC50 [5]: 0.1 µM
- IC50 [6]: 0.06 µM
- IC50 (LP-1): 0.03 µM
- IC50 (BT-20 [7]): 0.08 µM
- Ratio IC50 (CEM/C2): 2
- IC50 (HEL): 0.05 µM
- IC50 (Bel-7402): 0.1 µM
- IC50 (PANC-1): 0.04 µM
- IC50 [8]: 0.04 µM
- IC50 (NCI-H1975): 0.09 µM
- IC50 [9]: 0.075 µM
- IC50 (HUVEC): > 100 µM
- IC50 [10]: 0.05 µM
- IC50 [11]: 0.06 µM
- IC50 (MOLT-4): 0.04 µM
- Activity (HFL1 [12]): Toxic
- solubility [13]: 28 mg/mL
- IC50 [14]: 0.05 µM
- IC50 (MDA-MB-157): 0.075 µM
- IC50 (T47D): 0.17 µM
- IC50 (OVCAR-3): 0.075 µM
- IC50 (KB): 0.07 µM
- IC50 (K562): 0.015 µM
- IC50 [15]: 0.075 µM
- IC50 (COLO 205): 0.15 µM
- IC50 (SW480): 0.06 µM
- IC50 (HL-60): 0.02 µM
- IC50 [16]: 0.03 µM
- IC50 [17]: 0.075 µM
- IC50 (NCI-H417): 0.08 µM
- IC50 [18]: 0.075 µM
- IC50 (NCI-H187): 0.08 µM
- IC50 2008: 0.15 µM
- IC50 (HCC70): 0.075 µM
- IC50 (U-266): 0.025 µM
- Activity (HFL1 [19]): Toxic

— ChEMBL document CHEMBL2010670, “Discovery of a clinical stage multi-kinase inhibitor sodium (E)-2-{2-methoxy-5-[(2',4',6'-trimethoxystyrylsulfonyl)methyl]phenylamino}acetate (ON 01910.Na): synthesis, structure-activity relationship, and biological activity” (J Med Chem, 2011)
